Experimental data published in ChEMBL document CHEMBL1145518, “Potent immune-modulating and anticancer effects of NKT cell stimulatory glycolipids” (2007).
Activity calls are given as the source filed them. The calls are words filed in the database; no cut-off is given here.

Assays:
[1] = Induction of IFN-gamma secretion in human CD161+ CD3+ NKT cells at 10 ug/ml after 18 hrs relative to basal level; type: functional
Procedure, shortened: (§1)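 Human Vα24i NKT cell lines were expanded for 10 days on irradiated (3,000 rad) autologous immature DCs with 10 units/ml IL-2. The cells (1 × 10^5) were cocultured with 5 × 10^4 irradiated immature CD14+ DCs plus glycolipid at 10 μg/ml. Supernatants were collected at 18 h and read on a 22-plex Luminex bead panel. Triplicates, mean ± SD.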

[2] = Induction of IL2 secretion in human CD161+ CD3+ NKT cells at 10 ug/ml after 18 hrs relative to basal level; type: functional; procedure, shortened: as §1
[3] = Induction of IL12p70 secretion in human CD161+ CD3+ NKT cells at 10 ug/ml after 18 hrs relative to basal level; type: functional; procedure, shortened: as §1
[4] = Induction of IL12p40 secretion in human CD161+ CD3+ NKT cells at 10 ug/ml after 18 hrs relative to basal level; type: functional; procedure, shortened: as §1
[5] = Induction of RANTES secretion in human CD161+ CD3+ NKT cells at 10 ug/ml after 18 hrs relative to basal level; type: functional; procedure, shortened: as §1
[6] = Induction of MIPalpha secretion in human CD161+ CD3+ NKT cells at 10 ug/ml after 18 hrs relative to basal level; type: functional; procedure, shortened: as §1
[7] = Induction of MCP1 secretion in human CD161+ CD3+ NKT cells at 10 ug/ml after 18 hrs relative to basal level; type: functional; procedure, shortened: as §1
[8] = Induction of IL8 secretion in human CD161+ CD3+ NKT cells at 10 ug/ml after 18 hrs relative to basal level; type: functional; procedure, shortened: as §1
[9] = Induction of TNFalpha secretion in human CD161+ CD3+ NKT cells at 10 ug/ml after 18 hrs relative to basal level; type: functional; procedure, shortened: as §1
TC1 = experiment: Antitumor activity in TC1 cells xenografted C57BL/6 mouse assessed as suppression of tumor growth at 2 ug, iv; type: functional, cell-based
Procedure, shortened: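 C57BL/6 mice (n = 5/group) were inoculated i.v. with TC-1 lung cancer cells. They were then treated i.v. with 2 μg glycolipid per mouse, or 100 μl of 1% DMSO, twice weekly for 4 weeks. Kaplan–Meier survival and body weight were followed, with tumor-free mice as an additional control.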

4T1 = experiment: Antitumor activity in mouse 4T1 cells xenografted BALB/c mouse assessed as suppression of tumor growth at 2 ug, iv; type: functional, cell-based
Procedure, shortened: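 BALB/c mice (n = 6) were inoculated s.c. with 4T1 breast cancer cells. From day 3 they were treated i.v. with glycolipid or vehicle twice weekly for 4 weeks. Tumor volume was recorded every 3 days for 1 month, and survival was monitored up to 54 days.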

Mus musculus [10] = experiment: Induction of IFN-gamma secretion in BALB/c mouse serum at 2 ug, iv after 18 hrs relative to control; type: functional
Procedure, shortened: (§2)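 BALB/c mice received an i.v. injection of 100 μl of glycolipid diluted to 20 μg/ml in saline from DMSO stock, with 1% DMSO as vehicle. Serum cytokines/chemokines were measured at 2 and 18 h after injection.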

Mus musculus [11] = experiment: Induction of IL1-beta secretion in BALB/c mouse serum at 2 ug, iv after 18 hrs relative to control; type: functional; procedure, shortened: as §2
Mus musculus [12] = experiment: Induction of IL2 secretion in BALB/c mouse serum at 2 ug, iv after 2 hrs relative to control; type: functional; procedure, shortened: as §2
Mus musculus [13] = experiment: Induction of IL12p70 secretion in BALB/c mouse serum at 2 ug, iv after 18 hrs relative to control; type: functional; procedure, shortened: as §2
Mus musculus [14] = experiment: Induction of IL12p40 secretion in BALB/c mouse serum at 2 ug, iv after 18 hrs relative to control; type: functional; procedure, shortened: as §2
Mus musculus [15] = experiment: Induction of RANTES secretion in BALB/c mouse serum at 2 ug, iv after 2 hrs relative to control; type: functional; procedure, shortened: as §2
Mus musculus [16] = experiment: Induction of MIPbeta secretion in BALB/c mouse serum at 2 ug, iv after 2 hrs relative to control; type: functional; procedure, shortened: as §2
Mus musculus [17] = experiment: Induction of KC secretion in BALB/c mouse serum at 2 ug, iv after 2 hrs relative to control; type: functional; procedure, shortened: as §2
Mus musculus [18] = experiment: Induction of TNFalpha secretion in BALB/c mouse serum at 2 ug, iv after 18 hrs relative to control; type: functional; procedure, shortened: as §2
Mus musculus [19] = experiment: Induction of IL3 secretion in BALB/c mouse serum at 2 ug, iv after 2 hrs relative to control; type: functional; procedure, shortened: as §2
Mus musculus [20] = experiment: Induction of GM-CSF secretion in BALB/c mouse serum at 2 ug, iv after 2 hrs relative to control; type: functional; procedure, shortened: as §2
Mus musculus [21] = experiment: Induction of IL6 secretion in BALB/c mouse serum at 2 ug, iv after 2 hrs relative to control; type: functional; procedure, shortened: as §2
Mus musculus [22] = experiment: Induction of IL10 secretion in BALB/c mouse serum at 2 ug, iv after 18 hrs relative to control; type: functional; procedure, shortened: as §2
Mus musculus [23] = experiment: Induction of IL13 secretion in BALB/c mouse serum at 2 ug, iv after 2 hrs relative to control; type: functional; procedure, shortened: as §2
[24] = Induction of GM-CSF secretion in human CD161+ CD3+ NKT cells at 10 ug/ml after 18 hrs relative to basal level; type: functional; procedure, shortened: as §1
[25] = Induction of IL15 secretion in human CD161+ CD3+ NKT cells at 10 ug/ml after 18 hrs relative to basal level; type: functional; procedure, shortened: as §1
[26] = Induction of IL4 secretion in human CD161+ CD3+ NKT cells at 10 ug/ml after 18 hrs relative to basal level; type: functional; procedure, shortened: as §1
[27] = Induction of IL6 secretion in human CD161+ CD3+ NKT cells at 10 ug/ml after 18 hrs relative to basal level; type: functional; procedure, shortened: as §1
[28] = Induction of IL10 secretion in human CD161+ CD3+ NKT cells at 10 ug/ml after 18 hrs relative to basal level; type: functional; procedure, shortened: as §1
HeLa [29] = experiment: Activation of TCR in human HeLa cells overexpressing CD1d assessed as increase in CD3epsilon phosphorylation; type: cell-based
Procedure, shortened: (§3)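 Human HeLa, HeLa-CD1d or autologous immature DCs were loaded with glycolipid at 10 μg/ml, or DMSO, for 2 h. Then 3 × 10^5 naïve CD161+/CD3+ NKT cells were added; these were bead-isolated and kept in 100 units/ml IL-2. After 5–10 min the cells were washed and lysed at 4°C. Phospho-CD3ε, ERK1/2 (Thr-185/Tyr-187) and CREB (Ser-133) were read by Luminex bead assay as median fluorescence normalized to total protein, expressed as fold over 1% DMSO.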

dendritic [30] = experiment: Activation of TCR in human immature dendritic cells assessed as increase in CD3epsilon phosphorylation; type: cell-based; procedure, shortened: as §3
HeLa [31] = experiment: Activation of TCR in human HeLa cells overexpressing CD1d assessed as increase in ERK1/2 phosphorylation; type: cell-based; procedure, shortened: as §3
dendritic [32] = experiment: Activation of TCR in human immature dendritic cells assessed as increase in ERK1/2 phosphorylation; type: cell-based; procedure, shortened: as §3
HeLa [33] = experiment: Activation of TCR in human HeLa cells overexpressing CD1d assessed as increase in CREB phosphorylation; type: cell-based; procedure, shortened: as §3
dendritic [34] = experiment: Activation of TCR in human immature dendritic cells assessed as increase in CREB phosphorylation; type: cell-based; procedure, shortened: as §3

| SMILES | Activity [1] | Activity [2] | Activity [3] | Activity [4] | Activity [5] | Activity [6] | Activity [7] | Activity [8] | Activity [9] | Activity (TC1) | Activity (4T1) | Activity (Mus musculus [10]) | Activity (Mus musculus [11]) | Activity (Mus musculus [12]) | Activity (Mus musculus [13]) | Activity (Mus musculus [14]) | Activity (Mus musculus [15]) | Activity (Mus musculus [16]) | Activity (Mus musculus [17]) | Activity (Mus musculus [18]) | other results |
| --- | --- | --- | --- | --- | --- | --- | --- | --- | --- | --- | --- | --- | --- | --- | --- | --- | --- | --- | --- | --- | --- |
| CCCCCCCCCCCCCCCCCCCCCCCCCC(=O)N[C@@H](CO[C@H]1O[C@H](CO)[C@H](O)[C@H](O)[C@H]1O)[C@H](O)[C@H](O)CCCCCCCCCCCCCC [RGI-7000] | 3.4 | 2.3 | 1.8 | 1.4 | 1.6 | 2.9 | 0.9 | 1.7 | 7.7 | Active | Active | 300 | 7.8 | 58.9 | 3.2 | 2.8 | 2.6 | 3.6 | 30.5 | 51 | Activity (Mus musculus [19]): 3; Activity (Mus musculus [20]): 13.1; Activity (Mus musculus [21]): 5.5; Activity (Mus musculus [22]): 3.6; Activity (Mus musculus [23]): 15.1; Activity [24]: 3.5; Activity [25]: 2.6; Activity [26]: 3.9; Activity [27]: 1.8; Activity [28]: 1.2; Activity (HeLa [29]): 7.3; Activity (dendritic [30]): 10.8; Activity (HeLa [31]): 6.6; Activity (dendritic [32]): 30; Activity (HeLa [33]): 32; Activity (dendritic [34]): 68 |
| CCCCCCCCCCCCCCCCCCCCCCCCCC(=O)N[C@@H](CO[C@H]1O[C@H](CO)[C@H](O)[C@H](O)[C@H]1O)[C@H](O)[C@H](O)CCc1ccccc1 | 6.6 | 2.8 | 3.2 | 1.8 | 2.5 | 3.6 | 2 | 3 | 7.6 | Active | Active | 122.5 | 3.4 | 75.3 | 6.6 | 3.5 | 2.1 | 5.3 | 19.2 | 2.3 | Activity (Mus musculus [19]): 38.8; Activity (Mus musculus [20]): 7.9; Activity (Mus musculus [21]): 6.3; Activity (Mus musculus [22]): 2.2; Activity (Mus musculus [23]): 12.6; Activity [24]: 4.3; Activity [25]: 2.3; Activity [26]: 2.7; Activity [27]: 2.8; Activity [28]: 1.2; Activity (HeLa [29]): 7.3; Activity (dendritic [30]): 17.3; Activity (HeLa [31]): 6.6; Activity (dendritic [32]): 35; Activity (HeLa [33]): 41; Activity (dendritic [34]): 158 |
